Data: ChEMBL document CHEMBL4673214, “Synthesis and antibacterial bioactivities of cationic deacetyl linezolid amphiphiles” (Eur J Med Chem, 2018)
In brackets after ≈: the same amount, converted by molar mass. Activity calls are given as the source filed them. The calls are words filed in the database; no cut-off is given here.

Legend:
Staphylococcus aureus [1] = assay: Antibacterial activity against methicillin-resistant Staphylococcus aureus clinical isolate 10 assessed as reduction in bacterial growth incubated for 16 to 20 hrs by CLSI-based broth microdilution method; type: functional; conditions: time 16-20 hrs
Method in brief: (§1)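 Clinical isolates tested by broth microdilution in cation-adjusted Mueller-Hinton broth. Cultures grown 4-6 h (~10^8 CFU/mL) were diluted to ~10^6 CFU/mL and mixed 1:1 with compound serial dilutions made from 256 down to 0.5 µg/mL (pre-mixing). Plates held at 37 °C for 16-20 h, then read for growth. Each concentration run in duplicate, whole experiment at least twice.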

Cell membrane [2] = assay: Induction of cytoplasmic membrane depolarization in Staphylococcus aureus ATCC 29213 at 20 ug/ml measured for 12 mins by DiSC35 dye-based fluorescence assay; type: subcellular; conditions: dose 20.0 µg/ml
Method in brief: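 Mid-log bacteria were washed and resuspended at ~10^8 CFU/mL: S. aureus in PBS, E. coli in 5 mM HEPES/5 mM glucose/100 mM KCl (1:1:1). Cells were loaded with diSC35 (10 µM stock) for 30 min (S. aureus) or 40 min (E. coli, plus EDTA). Fluorescence (ex 622/em 670 nm) was read for an 8 min baseline, then every 2 min for 12 min after compound at 20 µg/mL final. Water served as control.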

Staphylococcus aureus [3] = assay: Antibacterial activity against Staphylococcus aureus ATCC 29213 assessed as reduction in bacterial growth incubated for 16 to 20 hrs by CLSI-based broth microdilution method; type: functional; conditions: time 16-20 hrs
Method in brief: (§2)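 Broth microdilution following CLSI, in cation-adjusted Mueller-Hinton broth. Inoculum from a 4-6 h culture (~10^8 CFU/mL), diluted to ~10^6 CFU/mL. Water stocks were serially diluted in MHB (256 to 0.5 µg/mL) and mixed 1:1 with the inoculum. Plates ran 16-20 h at 37 °C. MIC was read visually. Each concentration was tested in duplicate, and the experiment was repeated at least twice.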

Salmonella enterica = assay: Antibacterial activity against Salmonella enterica ATCC 8387 assessed as reduction in bacterial growth incubated for 16 to 20 hrs by CLSI-based broth microdilution method; type: functional; conditions: time 16-20 hrs; method in brief: as §2
Enterobacteriaceae [4] = assay: Antibacterial activity against NDM1 producing carbapenem-resistant Enterobacteriaceae clinical isolate 5 assessed as reduction in bacterial growth incubated for 16 to 20 hrs by CLSI-based broth microdilution method; type: functional; conditions: time 16-20 hrs; method in brief: as §1
Enterobacteriaceae [5] = assay: Antibacterial activity against NDM1 producing carbapenem-resistant Enterobacteriaceae clinical isolate 4 assessed as reduction in bacterial growth incubated for 16 to 20 hrs by CLSI-based broth microdilution method; type: functional; conditions: time 16-20 hrs; method in brief: as §1
Cell membrane [6] = assay: Induction of inner membrane permeabilization in Staphylococcus aureus ATCC 29213 at 20 ug/ml measured for 12 mins by propidium iodide staining based fluorescence microscopic analysis; conditions: dose 20.0 µg/ml
Method in brief: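 Mid-log bacteria were washed and resuspended at ~10^8 CFU/mL and preincubated with propidium iodide (10 µM stock) for 30 min (S. aureus) or 40 min (E. coli). Fluorescence (ex 535/em 617 nm) was read on a plate for an 8 min baseline, then every 2 min for 12 min after compound at 20 µg/mL final. Water served as control.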

Klebsiella pneumoniae [7] = assay: Antibacterial activity against carbapenem-resistant Klebsiella pneumoniae clinical isolate 6 assessed as reduction in bacterial growth incubated for 16 to 20 hrs by CLSI-based broth microdilution method; type: functional; conditions: time 16-20 hrs; method in brief: as §1
Klebsiella pneumoniae [8] = assay: Antibacterial activity against carbapenem-resistant Klebsiella pneumoniae clinical isolate 7 assessed as reduction in bacterial growth incubated for 16 to 20 hrs by CLSI-based broth microdilution method; type: functional; conditions: time 16-20 hrs; method in brief: as §1
Klebsiella pneumoniae [9] = assay: Antibacterial activity against carbapenem-resistant Klebsiella pneumoniae clinical isolate 10 assessed as reduction in bacterial growth incubated for 16 to 20 hrs by CLSI-based broth microdilution method; type: functional; conditions: time 16-20 hrs; method in brief: as §1
Enterobacteriaceae [10] = assay: Antibacterial activity against NDM1 producing carbapenem-resistant Enterobacteriaceae clinical isolate 2 assessed as reduction in bacterial growth incubated for 16 to 20 hrs by CLSI-based broth microdilution method; type: functional; conditions: time 16-20 hrs; method in brief: as §1
Klebsiella pneumoniae [11] = assay: Antibacterial activity against carbapenem-resistant Klebsiella pneumoniae clinical isolate 9 assessed as reduction in bacterial growth incubated for 16 to 20 hrs by CLSI-based broth microdilution method; type: functional; conditions: time 16-20 hrs; method in brief: as §1
Staphylococcus aureus [12] = assay: Antibiofilm activity against 24 hrs preformed biofilm of Staphylococcus aureus ATCC 29213 assessed as biofilm viability at 32 ug/ml incubated for 24 hrs by crystal violet staining analysis (reference value: 18.9 1og10CFU); type: functional; conditions: dose 32 µg/ml
HeLa = assay: Cytotoxicity against human HeLa cells assessed as cell morphology at 1 to 4 ug/mL incubated for 24 hrs by optical microscopy; type: cell-based; conditions: dose 1-4 µg/ml
Method in brief: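 HeLa cells were kept in DMEM with 10% FBS at 37 °C and 5% CO2. Cells were seeded in 12-well plates, allowed to adhere overnight and exposed to 1, 2 or 4 µg/mL for 24 h. Untreated wells were the negative control and 0.1% Triton X-100 the positive control. After a PBS wash, morphology was imaged by inverted microscopy with a 10× objective. Three repeats.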

Escherichia coli [13] = assay: Antibiofilm activity against 72 hrs preformed biofilm of Escherichia coli ATCC 25922 assessed as biofilm viability at 16 ug/ml incubated for 24 hrs by […] (reference value: 16.1 log10CFU); type: functional; conditions: dose 16 µg/ml
Method in brief: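 E. coli from mid-log phase was diluted to ~10^5 CFU/mL in M9 medium with 0.02% casamino acids and 0.5% glycerol and formed biofilm without shaking for 72 h. Wells were PBS-washed, then treated with 2-128 µg/mL for 24 h at 37 °C; medium-only wells served as control. Cells were released with trypsin-EDTA and plated as tenfold dilutions. Viability was given as log10 CFU/well.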

Staphylococcus aureus [14] = assay: Antibacterial activity against methicillin-resistant Staphylococcus aureus assessed as reduction in bacterial growth following incubation in 50% MHB medium and 50% plasma and meaured after incubation with compound for 20 to 24 hrs by agar plate method; type: functional; conditions: time 20-24 hrs
Method in brief: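 Sheep plasma obtained by centrifuging defibrinated blood at 3500 rpm for 10 min; serum isolated in serum tubes. MRSA at 10^5 CFU/mL in 50% MHB plus 50% serum, plasma or blood, or in MHB alone. Compound dilutions (512 to 4 µg/mL, pre-mixing) added 50 µL to 150 µL bacteria, 37 °C for 20-24 h. Then 20 µL plated on MHA, 37 °C 20-24 h; MBC taken as no colonies. Two repeats.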

Staphylococcus aureus [15] = assay: Antibacterial activity against Staphylococcus aureus ATCC 29213 assessed as reduction in bacterial growth compound preincubated with 50% sheep plasma for 6 hrs followed by incubation for 20 to 24 hrs by agar plate method; type: functional; conditions: time 20-24 hrs
Method in brief: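 Sheep plasma came from centrifuged defibrinated blood. Compound at 512 µg/mL in 50% water/50% plasma was preincubated at 37 °C for 0, 3 or 6 h, then serially diluted (256 to 4 µg/mL). Dilutions were mixed 1:3 with S. aureus suspension (10^5 CFU/mL) and incubated 20-24 h at 37 °C. MBC was taken as no colonies after 20 µL was plated on agar.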

Escherichia coli [16] = assay: Bactericidal activity against early exponential phase of Escherichia coli ATCC 25922 at 4X MIC measured after 2 to 6 hrs hrs by time-kill kinetic assay; type: functional, organism-based; conditions: time 2-6 hrs
Method in brief: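 An overnight culture was diluted 1:10,000 in MHB and shaken at 225 rpm and 37 °C for 2 h (early exponential phase), then exposed to compound. Samples taken at intervals were centrifuged, resuspended in PBS, plated as tenfold dilutions on MHA and incubated overnight at 37 °C. CFU/mL were counted. Biological replicates were run.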

Compound | MIC (Staphylococcus aureus [1]) [µg/mL] | Activity (Cell membrane [2]) | MIC (Staphylococcus aureus [3]) [µg/mL] | MIC (Salmonella enterica) [µg/mL] | MIC (Enterobacteriaceae [4]) [µg/mL] | MIC (Enterobacteriaceae [5]) [µg/mL] | Activity (Cell membrane [6]) | MIC (Klebsiella pneumoniae [7]) [µg/mL] | MIC (Klebsiella pneumoniae [8]) [µg/mL] | MIC (Klebsiella pneumoniae [9]) [µg/mL] | MIC (Enterobacteriaceae [10]) [µg/mL] | MIC (Klebsiella pneumoniae [11]) [µg/mL] | Activity (Staphylococcus aureus [12]) [log10CFU] | Activity (HeLa) | Activity (Escherichia coli [13]) [log10CFU] | MBC (Staphylococcus aureus [14]) [µg/mL] | MBC (Staphylococcus aureus [15]) [µg/mL] | Activity (Escherichia coli [16])
C[C@@H](O)[C@H]1C(=O)N2C(C(=O)O)=C(S[C@@H]3CN[C@H](C(=O)N(C)C)C3)[C@H](C)[C@H]12 [MEROPENEM] | 32 (≈ 83.4 µM) | inactive | 0.125 (≈ 0.326 µM) | < 0.125 | 8 (≈ 20.9 µM) | 64 (≈ 167 µM) | inactive | > 64 | > 64 | 64 (≈ 167 µM) | 16 (≈ 41.7 µM) | > 64 | – | – | – | – | – | –
CCCCCCCCCCCN(C[C@H]1CN(c2ccc(N3CCOCC3)c(F)c2)C(=O)O1)C(=O)[C@@H](N)CCCCN.Cl.Cl | 4 | Active | 2 | 16 | 8 | 16 | Active | 16 | 16 | 16 | > 64 | 16 | 7.5 | Non-Toxic | 7.1 | 128 | 64 | Active
